In the RNAGym collection of RNA variant scans (doi:10.1126/science.aae0568):
Fewer inactive variants are shown than the library holds.

B1: tRNA (parent)
chain: GUUCCGUUGGCGUAAUGGUAACGCGUCUCCCUCCUAAGGAGAAGACUGCGGGUUCGAGUCCCGUACGGAACG

Variants of: B1
Assay: yeast fitness relative to wild type (ratio to wild type); higher = fitter; tRNA-Arg(CCU), competitive growth, 37 C, YPD
Method in brief: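 Changes in genotype frequencies gave Darwinian fitness relative to wild type. Frequencies were read by 100-nucleotide paired-end sequencing of gene amplicons before and after pooled Saccharomyces cerevisiae strains, carrying tRNA-Arg(CCU) gene variants at the native locus, were competed in YPD at 37°C for 24 hours in six replicates. A genotype was kept only with ≥ 100 starting reads, and estimates < 0.5 were set to 0.5.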

Point of comparison: A37G C60U, yeast fitness 0.631. Against it:
- A45U A57G G67A — lower, 0.598
- U3C C4U A20C A21U C27G A42U G52A — lower, ≤ 0.5
- U28C G41C C62A — lower, ≤ 0.5
- U2A U3G C5U C29G C30G C46G — lower, ≤ 0.5
- C27A G51A A70G — lower, ≤ 0.5
- C5U C30U G44C G67C — lower, ≤ 0.5
- C4G U16C C31U A70C — lower, ≤ 0.5
- U3C G12A A37C A45U G48C — lower, 0.591
- U16A U28A A45U C49A C66U — lower, ≤ 0.5
- C4A G12A A42G — lower, ≤ 0.5
- C4U A36C C46U — lower, ≤ 0.5
- G48U — higher, 1.03
- G18C A21G — higher, 0.643
- A65C A69U — higher, 0.921
- U19A C30A A43G — lower, ≤ 0.5
- C11G G58A A69U — lower, 0.571
- C4G G48A C49U G50A G51C U64A A70C — lower, ≤ 0.5
- C34U A57C — lower, 0.553
- C27U G68A — higher, 0.822
- A15G A37G C66U G67A — lower, ≤ 0.5
- G38A U53A C66U — lower, ≤ 0.5
- C5A G17C G18C — lower, 0.579
- C4G U7A U26A A40C A42G G58C — lower, ≤ 0.5
- C27A C33U — higher, 0.799
- A42G G44A — higher, 0.962
- C11U U13A G25A — higher, 0.716
- G12A C49U G67C A69G — lower, ≤ 0.5
- C27U U32C G41A C55A G63C — lower, ≤ 0.5
- U2C G23C C29A C49G A57U — lower, ≤ 0.5
- U13G U32A G48C G51A C61U A69G — lower, ≤ 0.5
- C11U G18C G39C — lower, ≤ 0.5
- C22U C31G G50A — lower, 0.606
- U7C A43G A65C — lower, 0.591
- C11A U19A U47C C55A C61U — lower, ≤ 0.5
- C30U U64C — higher, 0.902
- C30U A36U A57G — lower, ≤ 0.5
- G58A G68U — higher, 0.835
- C5U U7C C30G A42C — lower, 0.565
- C24U G39C — higher, 0.735
- C11A G25C G44A A57G — lower, ≤ 0.5
- G25A A37G — higher, 0.699
- A14G A21C C30G C55G G67U — lower, 0.534
- A14U A37G — lower, 0.6
- G10A G17A A37U — lower, ≤ 0.5
- C24G C33U C60G — lower, 0.519
- U13C A42C — higher, 0.932
- G10C G12A G25C A37G — lower, ≤ 0.5
- G58U G63C — lower, 0.586
- U2C U26C A36G — lower, ≤ 0.5
- G12A G44A C66U — higher, 0.697
- A14G C27G A37G U59G — lower, ≤ 0.5
- U3A U16C A20C A45G — lower, ≤ 0.5
- C24G C31U G50C — lower, 0.56
- G25A G52A A57G G67A — lower, ≤ 0.5
- G12C A20U C30U G38A C55U C66U — lower, ≤ 0.5
- A14U A36U G41A C49G — lower, ≤ 0.5
- C34A G38C A43U G68A — lower, ≤ 0.5
- U3C A21U G67C — lower, ≤ 0.5
- A36U — higher, 0.714
- G9A C31A G56A G67A — lower, ≤ 0.5
- C29U A45U — higher, 0.928
- G41A G68C — higher, 0.775
- C5G C27G C30U G51C C55A — lower, ≤ 0.5
- U2C A21G G68A — higher, 0.864
- A20U U47A A70G — lower, 0.62
- U3C A45C G48A U54C — higher, 0.751
- A21G C29U A57G — lower, 0.602
- U19A C29A U32A U54C C55G C60G — lower, ≤ 0.5
- C11U U59G — higher, 0.786
- U35C A36C A45C — lower, 0.522
- U13G C31A C66U — higher, 0.814
- G10C C27G U54C C61G — lower, ≤ 0.5
- C4G C5U A42G A45U C66U — lower, ≤ 0.5
- G12A C24G C33G A36C A37C A42C A65U — lower, ≤ 0.5
- U16A A21C G58A — lower, ≤ 0.5
- G6A A15G U26A C30G C46U — higher, 0.661
- U2G A14G C22U C24G A69C — lower, ≤ 0.5
- C30U U32A A36U A37U C61A — lower, ≤ 0.5
- U2G U32C — higher, 0.867
- G10A C60G A70U — lower, ≤ 0.5
- U3A G12C U13C C66U — higher, 0.664
- G9A C30G A43C — lower, ≤ 0.5
- C30U A36G — higher, 0.927
- C5U C27G C55G A69U — lower, ≤ 0.5
- A15U C30G C34U — higher, 0.71
- U26G U32A G51A — lower, ≤ 0.5
- C11U A14C C29U C30G A40G C49A — lower, ≤ 0.5
- C5A U32A A36C — lower, ≤ 0.5
- G9A C11G G68A — lower, ≤ 0.5
- A14G C62U G68C — lower, ≤ 0.5
- C22U U54G A65G G68U A70C — lower, ≤ 0.5
- C11G C22U — higher, 0.653
- A21C G56A A57G C66U — lower, ≤ 0.5
- C22A A45C C61U — lower, 0.604
- C4G U8A C11G A42U U64C G68C — lower, ≤ 0.5
- C24G C33U A43G U47A C60A — lower, ≤ 0.5
- C29G A36U A45U C55A — lower, ≤ 0.5
- A15C U28C C61G — lower, ≤ 0.5
- A42G C62U G68A — higher, 0.79
- G39C A43G G48C C49A G50A — lower, ≤ 0.5
- A15C C27G C49G — lower, 0.551
- A14C C34U — lower, ≤ 0.5
- A45G G58A G63A — higher, 0.727
- C5A A21C C34G C60G A70G — lower, ≤ 0.5
- U8C U13A G51A — lower, 0.53
- U2A U28C G41C U54A — lower, 0.56
- C24G A36G A65U — lower, 0.554
- C31U C33A — lower, 0.585
- G9C G18C U32G G41C C46U — lower, ≤ 0.5
- U26G C31U — higher, 1.02
- G12C C33G G44C — lower, 0.572
- U3A U13C — higher, 0.955
- U19A C60U — higher, 0.819
- G6A U28A — higher, 0.821
- A36U A42U C49U A69C — lower, ≤ 0.5
- U59A A69C — higher, 0.914
- G18A C34U A40G C66G — lower, ≤ 0.5
- U2C A14G G18A U32A G44A G56C — lower, ≤ 0.5
- C11A A36C A43G G50C — lower, ≤ 0.5
- C30U C34U G51C C55U — lower, ≤ 0.5
- G6A A45G A65U — higher, 0.771
- C29U A65C — higher, 0.751
- U8G A42G — lower, 0.58
- C24G C29U — lower, 0.521
- G52C A69C — higher, 0.687
- G10C U16A C30U A57G — higher, 0.646
- A21G A43C A69U A70C — higher, 0.762
- U8C G25C G38A G58A C60U — lower, ≤ 0.5
- G6C A14C G44C C62G — lower, ≤ 0.5
- G10A G38C C46A C62G C66U — lower, ≤ 0.5
- C31G C61A G67C — lower, ≤ 0.5
- C24U C66G G68C — lower, ≤ 0.5
- C5U A45C G58C — higher, 0.977
- U26C C30G G41A G56A C60G C62U G68A — lower, ≤ 0.5
- U19C U26A — higher, 0.945
- A21G G23A C27G G39C A45G — lower, ≤ 0.5
- C33A G39C A42G C55U A57G — lower, 0.585
- G17A U28A G51A C60G A65G C66G — lower, ≤ 0.5
- C22U U28C C29G C33A C60A A70C — lower, ≤ 0.5
- U54C G56C G58A — lower, 0.55
- U16A C24U A42U A45U U53A G56A — lower, ≤ 0.5
- G50A G68C — higher, 0.635
- C31G G48A — higher, 0.925
- A20G A69U — higher, 1.07
- U19G U64A A65G G67U — lower, 0.606
- U13G U16C G39C A65G — lower, ≤ 0.5
- U8A C30U C46A U54A A57G — lower, ≤ 0.5
- U26A G39C G48A C60G — lower, ≤ 0.5
- U13C U19A G51C C55U U64G — higher, 0.633
- A15G U26C G44A G50C A70G — lower, ≤ 0.5
- G10A G25A G41C A57G — lower, ≤ 0.5
- G17A C34A C62G — lower, ≤ 0.5
- A15G C49U A69C — higher, 0.875
- A15C A21G A36G C49U G67U — lower, ≤ 0.5
- G18C C29U C34U G58C — lower, ≤ 0.5
- U7A U8A U35C C62A — lower, 0.537
- C5A U35C G44A G48C C55G C66G — lower, ≤ 0.5
- C22G C29G A36C G39C C46G G52A G67C — lower, ≤ 0.5
- C24G C31A C33U U35A A57G U64C — lower, ≤ 0.5
- G9A A36C A45C G63A — lower, ≤ 0.5
- G6C U7C C31A — lower, ≤ 0.5
- C4G U8G G9A C11U C34G C61A — lower, ≤ 0.5
- A42U G68U — higher, 0.744
- U26A C49U C61G — lower, ≤ 0.5
- C5U G17C C24G G38C U54C — lower, ≤ 0.5
- U7A G10A A20C C29A U64C — lower, ≤ 0.5
